Assay results published in PMC3756490 (Journal of medicinal chemistry, 2012).

What was measured:
[1] = tested on: LN229-Lux cells (constitutive luciferase reporter gene); assay: constitutive luciferase reporter control assay in LN229-Lux cells; type: cell-based, human; settings: control for inhibition of luciferase per se
Outline: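 LN229-Lux cells carry a constitutive luciferase reporter driven by a retroviral LTR promoter. They were grown in DMEM with 10% serum, seeded at 3 × 10⁴ per well and treated with test compound in 1% DMSO medium under normoxia. Lysates were read for luminescence with luciferase substrate. Values are % of untreated control extracts, in triplicates.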

[2] = tested on: HIF transcriptional activity; assay: HIF-dependent luciferase reporter assay in LN229-V6R cells under hypoxia; type: cell-based, human; settings: for inhibition of HIF-1 transcriptional activity (HRE-mediated luciferase) at 10 μM: one day
Outline: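 LN229-V6R cells carry a stably integrated hypoxia/HIF-inducible luciferase reporter and were grown in DMEM with 10% serum. Cells were seeded at 3 × 10⁴ per well, held in normoxia (21% O₂, 5% CO₂) for 24 h, then given DMEM with 1% DMSO with or without test compound (2.5, 5.0, 10.0 μM). After 1 h at 37 °C, cells went to hypoxia (1% O₂) for 24 h. Cells were washed and lysed, and extract luminescence was read with luciferase substrate. Triplicates, expressed as % of untreated control.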

LogP7.4 measurement = type: physicochemical; settings: pH 7.4; shake flask method (6a, 6g) or HPLC method (1, 6b-6f, 6h-6l)
Outline: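 Shake-flask method (OECD 107): 1-octanol and 0.2 M phosphate buffer pH 7.4 were mutually presaturated by stirring for 24 h at room temperature. 1–2 mg test compound was partitioned between 2 mL each phase, in duplicate. The aqueous phase was quantified by HPLC at 254 nm against standard curves. HPLC method (OECD 117): C₁₈ column with methanol:water:triethylamine 70:30:0.1 at 2 mL/min, calibrated with the shake-flask compounds, aniline, benzene, toluene and chlorobenzene.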

HIF-1α = HIF-1α protein levels in LN229-V6R cells under hypoxia by western blot; type: cell-based, human; settings: 3-100 μM, hypoxia 24 hours
Outline: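 LN229-V6R cells (2 × 10⁵) were seeded in 35 mm dishes and kept under normoxia for 24 h. Fresh DMEM with 1% DMSO and test compound (3, 6, 12, 25, 50 or 100 μM) was added, then 1 h at 37 °C in normoxia, then 24 h in hypoxia (1% O₂). Lysates in SDS loading buffer were run on a 4–12.5% gradient gel and blotted with anti-HIF-1α (1:500) and anti-β-actin (1:3,000), with HRP/ECL detection. Each blot was done at least twice.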

[3] = metabolic stability in mouse liver homogenate; type: in vitro ADME; settings: mouse liver homogenate in PBS (1:2 w/v), pH 7.4
Outline: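 Test compound (20 μM) was incubated at 37 °C with shaking in fresh mouse liver homogenate in PBS pH 7.4 (1/2 w/v). At set times, samples were extracted with acetonitrile, dried and reconstituted in mobile phase. They were quantified by reverse-phase C₈ HPLC with photodiode-array detection, using α-naphthoflavone (2 μM) as internal standard and standard curves linear over 1–50 μM. Run in triplicate.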

SMILES	luciferase activity in LN229-Lux cells (constitutive reporter) [1]	inhibition of HIF-1 transcriptional activity (HRE-mediated luciferase) at 10 μM [2]	logP7.4 (LogP7.4 measurement)	further results
COc1ccc(S(=O)(=O)N(Cc2ccc3c(c2)C=CC(C)(C)O3)c2ccccc2)cc1OC [Compound 1, 3,4-dimethoxy-N-[(2,2-dimethyl-2H-chromene-6-yl)methyl]-N-phenylbenzenesulfonamide]	reduced luciferase activity only in LN229-V6R cells under hypoxia	–	–	–
CC(C)N(Cc1ccc2c(c1)C=CC(C)(C)O2)S(=O)(=O)c1ccccn1 [Compound 6a, N-[(2,2-dimethyl-2H-chromen-6-yl)methyl]-N-(propan-2-yl)pyridine-2-sulfonamide]	–	completely	–	–
COc1cc(CN(C(C)C)S(=O)(=O)c2ccccn2)cc2c1OC(C)(C)C=C2 [Compound 6g, N-[(8-methoxy-2,2-dimethyl-2H-chromen-6-yl)methyl]-N-(propan-2-yl)pyridine-2-sulfonamide]	–	60 ∼ 80%	1.2 ∼ 1.3	–
CC(C)CN(Cc1cc(O)c2c(c1)C=CC(C)(C)O2)S(=O)(=O)c1ccccn1 [Compound 6h, N-[(8-hydroxy-2,2-dimethyl-2H-chromen-6-yl)methyl]-N-(2-methylpropan-1-yl)pyridine-2-sulfonamide]	–	–	1.2 ∼ 1.3	–
CC(C)CN(Cc1cc(O)c2c(c1)C=CC(C)(C)O2)S(=O)(=O)c1ccncc1 [Compound 6l, N-[(8-hydroxy-2,2-dimethyl-2H-chromen-6-yl)methyl]-N-(2-methylpropan-1-yl)pyridine-4-sulfonamide]	–	60 ∼ 80%	1.2 ∼ 1.3	concentration from which HIF-1α levels decreased dose-dependently (HIF-1α): 25 µM; half-life at 20 μM [3]: 13 to 20 h
CO[C@H]1/C=C\C=C(/C)C(=O)NC2=CC(=O)C(NCCN(C)C)=C(C[C@@H](C)C[C@H](OC)[C@H](O)[C@@H](C)/C=C(\C)[C@@H]1OC(N)=O)C2=O [Compound 17-DMAG, reference compound]	inhibited both reporter cell lines	–	–	luciferase activity in LN229-V6R cells (qualitative) [2]: inhibited both reporter cell lines
